Test results: ChEMBL document CHEMBL1144701, “Synthesis and anti-HIV1 biological activity of novel 5''-ATSAO compounds” (Bioorg Med Chem, 2008)

Experiments:
[1] = test system: Human immunodeficiency virus 2; experiment: Antiviral activity against HIV2 ROD in CEM cells assessed as inhibition of virus-induced cytopathogenicity after 4 days; format: functional, organism-based; details: Human immunodeficiency virus 2, ROD, CCRF-CEM, 96 h
In short: (§1)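 CEM cells at 4 × 10⁵/mL infected with about 100 CCID₅₀ per mL of cell suspension (HIV-1 IIIB or HIV-2 ROD). Infected suspension mixed 1:1 with serial compound dilutions. Giant cell formation scored microscopically after 4 days. EC₅₀ is the concentration inhibiting virus-induced cytopathicity by 50%.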

[2] = Cytotoxicity against mock-infected human CEM cells assessed as reduction of cell viability after 4 days; format: cell-based; details: mock-infected CEM (CCRF-CEM) cells
In short: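 Mock-infected CEM cells, plated as in the parallel infection assay at 4 × 10⁵/mL, mixed 1:1 with serial compound dilutions. CC₅₀ is the concentration reducing the number of viable cells by 50%.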

[3] = test system: Human immunodeficiency virus 1; experiment: Antiviral activity against HIV1 3B in CEM cells assessed as inhibition of virus-induced cytopathogenicity after 4 days; format: functional, organism-based; details: Human immunodeficiency virus 1, 3B, CCRF-CEM, 96 h; in short: as §1
[4] = test system: Human immunodeficiency virus 1; experiment: Antiviral activity against HIV1 in MT4 cells; format: functional, organism-based; details: Human immunodeficiency virus 1, MT4

| EC50 [1] [µM] | EC50 [3] [µM] | EC50 [4] [µM] | SMILES | CC50 at 96 h [2] [µM] |
| --- | --- | --- | --- | --- |
| > 100 | 0.33 | 0.13 | Cc1cn([C@@H]2O[C@H](CO[Si](C)(C)C(C)(C)C)[C@@]3(NS(=O)(=O)C=C3N)[C@H]2O[Si](C)(C)C(C)(C)C)c(=O)[nH]c1=O | 19.1 |
| > 2 | > 2 | – | Cc1cn([C@@H]2O[C@H](CO[Si](C)(C)C(C)(C)C)[C@]3(C(N)=C(c4ccccc4)S(=O)(=O)N3C)[C@H]2O[Si](C)(C)C(C)(C)C)c(=O)n(C)c1=O | 10.9 |
| > 50 | > 50 | – | CCn1c(=O)c(C)cn([C@@H]2O[C@H](CO[Si](C)(C)C(C)(C)C)[C@@]3(NS(=O)(=O)C(c4ccccc4)=C3N)[C@H]2O[Si](C)(C)C(C)(C)C)c1=O | ≥ 10 |
| ≥ 2 | ≥ 2 | – | Cc1cn([C@@H]2O[C@H](CO[Si](C)(C)C(C)(C)C)[C@@]3(NS(=O)(=O)C(c4ccccc4)=C3N)[C@H]2O[Si](C)(C)C(C)(C)C)c(=O)[nH]c1=O | ≥ 10 |
| 30 | > 50 | – | Cc1cn([C@@H]2O[C@H](CO[Si](C)(C)C(C)(C)C)[C@@]3(NS(=O)(=O)C(c4ccccc4)=C3N)[C@H]2O[Si](C)(C)C(C)(C)C)c(=O)n(C(=O)OC(C)(C)C)c1=O | ≥ 10 |
| > 50 | > 50 | – | Cc1cn([C@@H]2O[C@H](CO[Si](C)(C)C(C)(C)C)[C@@]3(NS(=O)(=O)C(c4ccccc4)=C3N)[C@H]2O[Si](C)(C)C(C)(C)C)c(=O)n(C)c1=O | ≥ 10 |

| SMILES | EC50 [1] [µM] | EC50 [3] [µM] | EC50 [4] [µM] | CC50 at 96 h [2] [µM] |
| --- | --- | --- | --- | --- |
| Cc1cn([C@@H]2O[C@H](CO[Si](C)(C)C(C)(C)C)[C@@]3(OS(=O)(=O)C=C3N)[C@H]2O[Si](C)(C)C(C)(C)C)c(=O)[nH]c1=O | > 4 | – | – | 16 |
